Test results taken from ChEMBL document CHEMBL4118061, “Design and synthesis of potent HIV-1 protease inhibitors with (S)-tetrahydrofuran-tertiary amine-acetamide as P2-ligand: Structure-activity studies and biological evaluation” (Eur J Med Chem, 2017).

Biological target: Protease (Human immunodeficiency virus 1, UniProt Q9YQ12)
Test: Inhibition of HIV1 protease expressed in Escherichia coli using Arg-Glu (EDANS)-Ser-GlnAsn-Tyr-Pro-Ile-Val-Gln-Lys(DABCYL)-Arg as substrate preincubated for 20 to 30 mins followed by substrate addition measured for 10 mins by FRET method
Procedure, shortened: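 Wild-type HIV-1 protease, cloned and expressed in E. coli, then purified. Inhibitors were dissolved in DMSO and diluted. Reaction buffer: 0.1 M sodium acetate, 1 M NaCl, 1 mM EDTA, 1 mM DTT, 2% DMSO, 1 mg/mL BSA, pH 4.7. Enzyme and inhibitor were preincubated 20-30 min at room temperature, then substrate was added. FRET read-out was recorded for about 10 min.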

Chain of Protease (Q9YQ12 whole entry): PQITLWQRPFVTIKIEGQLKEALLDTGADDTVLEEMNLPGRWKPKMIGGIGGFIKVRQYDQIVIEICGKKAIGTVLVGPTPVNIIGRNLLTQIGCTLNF

IC50 [nM]	Compound
28.6	COc1ccc(S(=O)(=O)N(CC(C)C)C[C@@H](O)[C@H](Cc2ccccc2)NC(=O)CN(CC(=O)N(C)C)[C@H]2CCOC2)cc1
310	COc1ccc(S(=O)(=O)N(CC(C)C)C[C@@H](O)[C@H](Cc2ccccc2)NC(=O)CN[C@H]2CCOC2)cc1OC
33.6	CC(C)CN(C[C@@H](O)[C@H](Cc1ccccc1)NC(=O)CN(CC(N)=O)[C@H]1CCOC1)S(=O)(=O)c1ccc([N+](=O)[O-])cc1
4.26	COCCN(CC(=O)N[C@@H](Cc1ccccc1)[C@H](O)CN(CC(C)C)S(=O)(=O)c1ccc(CO)cc1)[C@H]1CCOC1
> 1000	COc1ccc(S(=O)(=O)N(CC(C)C)C[C@@H](O)[C@H](Cc2ccccc2)NC(=O)CN(CC(=O)N(C)C)[C@H]2CCOC2)cc1OC
270	CC(C)CN(C[C@@H](O)[C@H](Cc1ccccc1)NC(=O)CN(CC(=O)N(C)C)[C@H]1CCOC1)S(=O)(=O)c1ccc([N+](=O)[O-])cc1
190	COCCN(CC(=O)N[C@@H](Cc1ccccc1)[C@H](O)CN(CC(C)C)S(=O)(=O)c1ccc(OC)c(OC)c1)[C@H]1CCOC1
160	CC(C)CN(C[C@@H](O)[C@H](Cc1ccccc1)NC(=O)CN(CC(=O)N1CCOCC1)[C@H]1CCOC1)S(=O)(=O)c1ccc(N)cc1
6	COCCN(CC(=O)N[C@@H](Cc1ccccc1)[C@H](O)CN(CC(C)C)S(=O)(=O)c1ccc2c(c1)OCO2)[C@@H]1CCOC1
0.88	COCCN(CC(=O)N[C@@H](Cc1ccccc1)[C@H](O)CN(CC(C)C)S(=O)(=O)c1ccc(N)cc1)[C@H]1CCOC1
98.1	CC(C)CN(C[C@@H](O)[C@H](Cc1ccccc1)NC(=O)CN(CC(=O)N1CCOCC1)[C@H]1CCOC1)S(=O)(=O)c1ccc([N+](=O)[O-])cc1
22.7	CC(C)CN(C[C@@H](O)[C@H](Cc1ccccc1)NC(=O)CN([C@H]1CCOC1)S(C)(=O)=O)S(=O)(=O)c1ccc(CO)cc1
> 1000	CC(C)CN(C[C@@H](O)[C@H](Cc1ccccc1)NC(=O)CN(CC(N)=O)[C@H]1CCOC1)S(=O)(=O)c1ccc2c(c1)OCO2
10.2	CC(C)CN(C[C@@H](O)[C@H](Cc1ccccc1)NC(=O)CN[C@H]1CCOC1)S(=O)(=O)c1ccc(CO)cc1
9.9	COc1ccc(S(=O)(=O)N(CC(C)C)C[C@@H](O)[C@H](Cc2ccccc2)NC(=O)CN(CC(N)=O)[C@H]2CCOC2)cc1OC
16	COc1ccc(S(=O)(=O)N(CC(C)C)C[C@@H](O)[C@H](Cc2ccccc2)NC(=O)CN[C@@H]2CCOC2)cc1
1.65	CC(C)CN(C[C@@H](O)[C@H](Cc1ccccc1)NC(=O)CN[C@H]1CCOC1)S(=O)(=O)c1ccc2c(c1)OCO2
68	COCCN(CC(=O)N[C@@H](Cc1ccccc1)[C@H](O)CN(CC(C)C)S(=O)(=O)c1ccc(OC(F)(F)F)cc1)[C@H]1CCOC1
910	CC(C)CN(C[C@@H](O)[C@H](Cc1ccccc1)NC(=O)CN(CC(=O)N1CCOCC1)[C@H]1CCOC1)S(=O)(=O)c1ccc(OC(F)(F)F)cc1
110	CC(C)CN(C[C@@H](O)[C@H](Cc1ccccc1)NC(=O)CN(CC(=O)N1CCOCC1)[C@H]1CCOC1)S(=O)(=O)c1ccc(CO)cc1
6.85	COCCN(CC(=O)N[C@@H](Cc1ccccc1)[C@H](O)CN(CC(C)C)S(=O)(=O)c1ccc(OC)cc1)[C@@H]1CCOC1
44	COc1ccc(S(=O)(=O)N(CC(C)C)C[C@@H](O)[C@H](Cc2ccccc2)NC(=O)CN(CC(=O)N2CCOCC2)[C@H]2CCOC2)cc1
> 1000	CC(C)CN(C[C@@H](O)[C@H](Cc1ccccc1)NC(=O)CN(CC(=O)N(C)C)[C@H]1CCOC1)S(=O)(=O)c1ccc(OC(F)(F)F)cc1
59.8	CC(C)CN(C[C@@H](O)[C@H](Cc1ccccc1)NC(=O)CN([C@H]1CCOC1)S(C)(=O)=O)S(=O)(=O)c1ccc(N)cc1

IC50 [nM]	Compound
46.3	CC(C)CN(C[C@@H](O)[C@H](Cc1ccccc1)NC(=O)CN[C@H]1CCOC1)S(=O)(=O)c1ccc([N+](=O)[O-])cc1
530	CC(C)CN(C[C@@H](O)[C@H](Cc1ccccc1)NC(=O)CN(CC(N)=O)[C@H]1CCOC1)S(=O)(=O)c1ccc(OC(F)(F)F)cc1
22.9	CC(C)CN(C[C@@H](O)[C@H](Cc1ccccc1)NC(=O)CN([C@H]1CCOC1)S(C)(=O)=O)S(=O)(=O)c1ccc2c(c1)OCO2
290	CC(C)CN(C[C@@H](O)[C@H](Cc1ccccc1)NC(=O)CN[C@H]1CCOC1)S(=O)(=O)c1ccc(OC(F)(F)F)cc1
27.2	CC(C)CN(C[C@@H](O)[C@H](Cc1ccccc1)NC(=O)CN(CC(=O)N1CCOCC1)[C@H]1CCOC1)S(=O)(=O)c1ccc2c(c1)OCO2
57	CC(C)CN(C[C@@H](O)[C@H](Cc1ccccc1)NC(=O)CN(CC(N)=O)[C@H]1CCOC1)S(=O)(=O)c1ccc(N)cc1
53.4	CC(C)CN(C[C@@H](O)[C@H](Cc1ccccc1)NC(=O)CN[C@@H]1CCOC1)S(=O)(=O)c1ccc2c(c1)OCO2
141	CC(C)CN(C[C@@H](O)[C@H](Cc1ccccc1)NC(=O)CN[C@@H]1CCOC1)S(=O)(=O)c1ccc(N)cc1
12.6	COc1ccc(S(=O)(=O)N(CC(C)C)C[C@@H](O)[C@H](Cc2ccccc2)NC(=O)CN([C@H]2CCOC2)S(C)(=O)=O)cc1
> 1000	COc1ccc(S(=O)(=O)N(CC(C)C)C[C@@H](O)[C@H](Cc2ccccc2)NC(=O)CN(CC(=O)N2CCOCC2)[C@H]2CCOC2)cc1OC
0.77	COCCN(CC(=O)N[C@@H](Cc1ccccc1)[C@H](O)CN(CC(C)C)S(=O)(=O)c1ccc2c(c1)OCO2)[C@H]1CCOC1
2.23	COc1ccc(S(=O)(=O)N(CC(C)C)C[C@@H](O)[C@H](Cc2ccccc2)NC(=O)CN[C@H]2CCOC2)cc1
20.4	COc1ccc(S(=O)(=O)N(CC(C)C)C[C@@H](O)[C@H](Cc2ccccc2)NC(=O)CN(CC(N)=O)[C@H]2CCOC2)cc1
38	CC(C)CN(C[C@@H](O)[C@H](Cc1ccccc1)NC(=O)CN(CC(=O)N(C)C)[C@H]1CCOC1)S(=O)(=O)c1ccc(N)cc1
65	CC(C)CN(C[C@@H](O)[C@H](Cc1ccccc1)NC(=O)CN(CC(=O)N(C)C)[C@H]1CCOC1)S(=O)(=O)c1ccc(CO)cc1
22.8	COCCN(CC(=O)N[C@@H](Cc1ccccc1)[C@H](O)CN(CC(C)C)S(=O)(=O)c1ccc(N)cc1)[C@@H]1CCOC1
4.11	CC(C)CN(C[C@@H](O)[C@H](Cc1ccccc1)NC(=O)CN[C@H]1CCOC1)S(=O)(=O)c1ccc(N)cc1
> 1000	CC(C)CN(C[C@@H](O)[C@H](Cc1ccccc1)NC(=O)CN([C@H]1CCOC1)S(C)(=O)=O)S(=O)(=O)c1ccc(OC(F)(F)F)cc1
17.7	COCCN(CC(=O)N[C@@H](Cc1ccccc1)[C@H](O)CN(CC(C)C)S(=O)(=O)c1ccc([N+](=O)[O-])cc1)[C@H]1CCOC1
0.35	COCCN(CC(=O)N[C@@H](Cc1ccccc1)[C@H](O)CN(CC(C)C)S(=O)(=O)c1ccc(OC)cc1)[C@H]1CCOC1
19.3	CC(C)CN(C[C@@H](O)[C@H](Cc1ccccc1)NC(=O)CN(CC(N)=O)[C@H]1CCOC1)S(=O)(=O)c1ccc(CO)cc1
56.9	CC(C)CN(C[C@@H](O)[C@H](Cc1ccccc1)NC(=O)CN(CC(=O)N(C)C)[C@H]1CCOC1)S(=O)(=O)c1ccc2c(c1)OCO2
> 1000	COc1ccc(S(=O)(=O)N(CC(C)C)C[C@@H](O)[C@H](Cc2ccccc2)NC(=O)CN([C@H]2CCOC2)S(C)(=O)=O)cc1OC
291	CC(C)CN(C[C@@H](O)[C@H](Cc1ccccc1)NC(=O)CN([C@H]1CCOC1)S(C)(=O)=O)S(=O)(=O)c1ccc([N+](=O)[O-])cc1
